# Laboratory results from ChEMBL document CHEMBL3351507, “11H-Pyrido[3',2':4,5]pyrrolo[3,2-c]cinnoline and pyrido[3',2':4,5]pyrrolo[1,2-c][1,2,3]benzotriazine: two new ring systems with antitumor activity” (2014).
# Active and inactive are the calls of the source. The rule behind the calls is not given here.
# Key:
# [1] = target: T1, DNA topoisomerase 1 (Homo sapiens) (UniProt P11387); assay: Inhibition of human DNA topoisomerase 1-mediated DNA single strand cleavage at 5 to 100 uM after 30 mins by agarose gel electrophoresis relative to untreated control
# T1 sequence (whole entry): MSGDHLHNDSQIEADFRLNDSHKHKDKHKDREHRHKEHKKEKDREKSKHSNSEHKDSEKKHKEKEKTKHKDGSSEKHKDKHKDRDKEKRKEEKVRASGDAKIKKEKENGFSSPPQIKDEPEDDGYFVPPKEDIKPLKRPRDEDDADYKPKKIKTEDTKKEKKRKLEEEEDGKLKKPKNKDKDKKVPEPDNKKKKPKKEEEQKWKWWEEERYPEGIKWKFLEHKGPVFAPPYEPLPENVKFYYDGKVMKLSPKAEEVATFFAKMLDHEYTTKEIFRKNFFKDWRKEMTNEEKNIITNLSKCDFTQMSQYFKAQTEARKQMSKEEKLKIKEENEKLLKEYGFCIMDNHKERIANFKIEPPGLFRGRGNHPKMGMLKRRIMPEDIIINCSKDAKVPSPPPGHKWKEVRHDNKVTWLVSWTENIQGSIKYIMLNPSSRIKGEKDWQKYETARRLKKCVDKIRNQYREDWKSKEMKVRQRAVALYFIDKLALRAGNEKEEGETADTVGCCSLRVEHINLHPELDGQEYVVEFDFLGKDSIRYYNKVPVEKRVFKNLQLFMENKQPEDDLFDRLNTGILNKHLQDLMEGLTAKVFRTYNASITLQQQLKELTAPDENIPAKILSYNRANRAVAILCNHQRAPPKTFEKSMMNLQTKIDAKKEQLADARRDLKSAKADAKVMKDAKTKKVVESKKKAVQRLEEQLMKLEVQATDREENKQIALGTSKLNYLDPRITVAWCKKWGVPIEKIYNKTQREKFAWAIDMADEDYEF
# Summary of the method: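 Reactions were set up as for relaxation: human topoisomerase I, 0.250 µg pBR322, compound 5-100 µM, 37 °C for 30 min, stopped with SDS/proteinase K. Samples were run on 0.8% agarose containing 0.5 µg/mL ethidium bromide, then destained in water, so that cleaved/nicked DNA could be detected under UV.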
# CCRF-CEM [2] = assay: Resistance index, ratio of GI50 for human vinblastin-resistant CEM cells to GI50 for human CEM cells; assay type: functional
# Summary of the method: (§1)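 CEMVbl-100 (vinblastine-selected CEM) was grown in RPMI-1640 with 0.1 µg/mL vinblastine. LoVoDoxo was grown in HAM's F12 with 0.1 µg/mL doxorubicin; parental CEM and LoVo were grown without drug. Media had 10% FBS. 5x10^3 cells were seeded, preincubated 24 h at 37 °C, then exposed 72 h to compound (DMSO <1%). Read-out was MTT; GI50 came from dose-response curves of ≥3 experiments. RI = GI50 resistant / GI50 parental.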
# CCRF-CEM [3] = assay: Cytotoxicity against human CEM cells assessed as growth inhibition after 72 hrs by MTT assay; assay type: functional
# Summary of the method: (§2)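 Cells were grown in medium with 10% heat-inactivated FBS plus penicillin/streptomycin: RPMI-1640 for Jurkat and CEM, DMEM for A-431, HAM's F12 for LoVo. The doxorubicin-resistant LoVo subclone was kept with 0.1 µg/mL doxorubicin. Cells were seeded at 5x10^3 per well and pre-incubated 24 h at 37 °C.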
# CCRF-CEM [4] = assay: Cytotoxicity against human vinblastin-resistant CEM cells assessed as growth inhibition after 72 hrs by MTT assay; assay type: functional; summary of the method: as §1
# LoVo [5] = assay: Resistance index, ratio of GI50 for human LoVo/DX cells to GI50 for human LoVo cells; assay type: functional; summary of the method: as §1
# LoVo [6] = assay: Cytotoxicity against human LoVo cells assessed as growth inhibition after 72 hrs by MTT assay; assay type: functional; summary of the method: as §2
# [7] = Cytotoxicity against human LoVo/DX cells assessed as growth inhibition after 72 hrs by MTT assay; assay type: functional; summary of the method: as §2
smiles,measurement,setting,value
CC[C@@]1(O)C(=O)OCc2c1cc1n(c2=O)Cc2cc3ccccc3nc2-1,Activity,[1],Active
CC[C@]1(O)C[C@@H]2CN(CCc3c([nH]c4ccccc34)[C@@](C(=O)OC)(c3cc4c(cc3OC)N(C)[C@H]3[C@@](O)(C(=O)OC)[C@H](OC(C)=O)[C@]5(CC)C=CCN6CC[C@]43[C@@H]65)C2)C1 [VINBLASTINE],Ratio,CCRF-CEM [2],525
same,GI50,CCRF-CEM [3],4 nM
same,GI50,CCRF-CEM [4],210 nM
COc1cccc2c1C(=O)c1c(O)c3c(c(O)c1C2=O)C[C@@](O)(C(=O)CO)C[C@@H]3O[C@H]1C[C@H](N)[C@H](O)[C@H](C)O1 [DOXORUBICIN],Ratio,LoVo [5],112.5
same,GI50,LoVo [6],120 nM
same,GI50,[7],13500 nM
